From PubChem BioAssay
PKA-R1A act = activators of PKA-R1A holoenzyme, primary screen, biochemical, fluorescence polarization, Cy5-IP20, bovine R1A, mouse PKAc | PKA-R1A dissociation; scaled: DMSO 0%, 113 µM cGMP 100% | 340,000 compounds, 0.083% hits | cAMP-dependent protein kinase type I-alpha regulatory subunit (Bos taurus) + … | activation, % at 11.4 µM;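 active = percent activation above the mean of all tested compounds plus 3 SD, cut at about 19% in these data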;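 note: higher means more PKAc released from R1A so a rise in polarization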
TbMetRS inhib = T. brucei MetRS inhibitors, primary screen, biochemical, luminescence; 360,000 compounds, 0.4% hits; purified T. brucei MetRS, ATP depletion, Kinase-Glo luminescence; inhibition, % at 11.9 µM; methionyl-tRNA synthetase (Trypanosoma brucei brucei); AID 624268, 2012;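 active = inhibition above a per-plate cutoff of the control wells' mean inhibition plus 3 SD, cut at about 5.5% in these data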;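 note: 0% = DMSO wells median and 100% = median of wells with control inhibitor compound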
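Test system – parasite MetRS enzyme · Reagent – substrates ATP, L-methionine and bulk Escherichia coli tRNA · Doses – 11.9 µM compound single dose, 0.9% DMSO · Times – 15 min enzyme-compound preincubation, 2 h reaction, 10 min detection, 25 °C · Signal – Kinase-Glo luminescence, ATP depletion format · Controls – DMSO-only wells as low control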
PKA-R2B activ = activators of PKA-R2B holoenzyme, primary screen, biochemical, fluorescence polarization, Cy5-IP20, human. activation, % at 11.4 µM. PKA-R2B holoenzyme dissociation; R2B truncated from residue 108, S112A mutant; 0% DMSO only, 100% 113 µM cGMP. cAMP-dependent protein kinase catalytic subunit beta (Homo sapiens) + cAMP-dependent …. 340,000 compounds, 0.079% hits;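 active = activation above a cutoff set at the mean over all compounds plus 3 SD, cut at about 18% in these data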;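 note: higher means more holoenzyme dissociation and a rise in polarization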
Target sequence (P31323 whole entry, looked up, other chains not shown, the tested form may be a part): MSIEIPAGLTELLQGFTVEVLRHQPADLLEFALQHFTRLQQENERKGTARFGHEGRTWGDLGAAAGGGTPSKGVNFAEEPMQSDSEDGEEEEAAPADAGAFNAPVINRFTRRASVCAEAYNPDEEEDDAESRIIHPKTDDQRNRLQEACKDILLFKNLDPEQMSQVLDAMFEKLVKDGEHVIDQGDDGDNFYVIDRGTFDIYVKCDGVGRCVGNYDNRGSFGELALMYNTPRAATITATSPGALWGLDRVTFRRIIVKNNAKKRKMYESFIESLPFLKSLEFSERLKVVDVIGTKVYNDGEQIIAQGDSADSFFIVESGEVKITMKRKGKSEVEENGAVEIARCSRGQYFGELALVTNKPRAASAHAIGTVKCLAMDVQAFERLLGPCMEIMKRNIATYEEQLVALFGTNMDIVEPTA
Rin1 Abl inh = inhibitors of Rin1-Abl protein binding, primary screen, biochemical, TR-FRET; 360,000 compounds, 0.4% hits; Tyrosine-protein kinase ABL1 (Homo sapiens) + Ras and Rab interactor 1 (Homo sapiens), …; inhibition, % at 7.35 µM; AID 588664, 2011; in the data active = inhibition above about 5%, passing the limit was not always enough
Cardio protect = cardioprotection against H2O2-induced cell death, primary screen, uHTS, H9c2 cells, ATPLite luminescence. protection from H2O2 cell death, % at 20 µM. H9c2 cardiomyocytes, H2O2 injury protection, 2 h. 360,000 compounds, 0.63% hits;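 active = compounds giving at least 50% protection of heart cells from peroxide-induced death in the single-dose screen, raw or plate-pattern-corrected value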;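 note: 0% = DMSO wells with peroxide and 100% = DMSO wells without peroxide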
TbMetRS confirm = T. brucei MetRS inhibitors, confirmation, biochemical, luminescence; shares compounds with TbMetRS inhib; T. brucei MetRS enzyme, luminescence (ATP depletion); inhibition, % at 11.9 µM; 1,400 compounds, 93% hits; AID 624412, 2012; in the data active = inhibition above about 7%
Jurkat tox = Jurkat T cell cytotoxicity, cytotoxicity control for T. brucei MetRS inhibitor project, luminescence, high throughput; shares compounds with TbMetRS inhib; Jurkat cells viability, ATP luminescence; inhibition, % at 8.3 µM; 1,400 compounds, 12% hits; AID 624413, 2012; in the data active = inhibition above about 15%;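 note: 0% = vehicle and 100% = reference inhibitor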
TbMetRS FP orth = T. brucei MetRS inhibitors, orthogonal assay for T. brucei MetRS inhibitor project, biochemical, fluorescence polarization. shares compounds with TbMetRS inhib. purified T. brucei MetRS. inhibition, % at 11.9 µM. 1,400 compounds, 44% hits. AID 651607, 2012; in the data active = inhibition above about 17%;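 note: 0% = vehicle wells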
An asterisk follows results filed as active. This is a sample that favours compounds with a hit; in the whole collection about 1.5% have one here.

`C[C@H](CO)N1C[C@H](C)[C@@H](CN(C)S(=O)(=O)c2ccccc2)Oc2ccc(NC(=O)Nc3ccccc3)cc2C1=O` gave PKA-R1A act 0, TbMetRS inhib 7.2*, PKA-R2B activ -3, Rin1 Abl inh 2, Cardio protect 76*, TbMetRS confirm 19*, Jurkat tox -3 and TbMetRS FP orth 3.
For COC(=O)C1=C(N)Oc2cc(C)n(CCCn3ccnc3)c(=O)c2C1c1cccc(Cl)c1 (stereo unspecified) the results were PKA-R1A act -12, TbMetRS inhib 19*, PKA-R2B activ -9, Rin1 Abl inh 7, Cardio protect 1, TbMetRS confirm 3, Jurkat tox 1 and TbMetRS FP orth 4.
`COc1cc(/C=N/NC(=O)c2ccncc2)ccc1OCC(=O)Nc1ccccc1` gave PKA-R1A act -5, TbMetRS inhib -1, PKA-R2B activ 4, Rin1 Abl inh 0 and Cardio protect 25.
Screening O=C(CSc1nc2ccccc2[nH]1)NCc1ccc2c(c1)OCO2 returned PKA-R1A act 2, TbMetRS inhib 28*, PKA-R2B activ 1, Rin1 Abl inh 3, Cardio protect 4, TbMetRS confirm 43*, Jurkat tox 1 and TbMetRS FP orth 20*.
Screening COc1ccc(Nc2nnc(C)c3ccccc23)cc1C(N)=O returned PKA-R1A act -7, TbMetRS inhib 0, PKA-R2B activ 1, Rin1 Abl inh -1 and Cardio protect 11.
For Cc1ccc(N2CCN(C(=O)NC3CCCCC3)CC2C)cc1 (stereo unspecified) the results were PKA-R1A act 6, TbMetRS inhib 0, PKA-R2B activ -16, Rin1 Abl inh 0 and Cardio protect 5.
COc1ccc2[nH]c3c(NCCC4=CCCCC4)ncnc3c2c1 was read as PKA-R1A act 4, TbMetRS inhib 18*, PKA-R2B activ 5, Rin1 Abl inh -1, Cardio protect -17, TbMetRS confirm 40*, Jurkat tox 51* and TbMetRS FP orth 31*.
Screening CC(C)Cc1nc2ccccc2[nH]1 returned PKA-R1A act 0, TbMetRS inhib 0, PKA-R2B activ -3, Rin1 Abl inh -2 and Cardio protect -2.
Cc1scc(C(=O)N2CCN(S(C)(=O)=O)CC2)c1-c1ccccc1 was read as PKA-R1A act 7, TbMetRS inhib 24*, PKA-R2B activ 7, Rin1 Abl inh 3, Cardio protect 0, TbMetRS confirm 4, Jurkat tox 2 and TbMetRS FP orth -3.
For CCn1ccnc1CN(C)C(=O)c1cc(COc2ccccc2SC)on1 the results were PKA-R1A act -6, TbMetRS inhib 0, PKA-R2B activ -4, Rin1 Abl inh 0 and Cardio protect -2.
O=C(COc1ccc(S(=O)(=O)N2CCOCC2)cc1)Nc1ccc(Br)cc1 was read as PKA-R1A act -1, TbMetRS inhib 18*, PKA-R2B activ -5, Rin1 Abl inh -1, Cardio protect -10, TbMetRS confirm 50*, Jurkat tox 17* and TbMetRS FP orth 33*.
`Oc1ccc(C23CCCC2C2(CCCC2)c2ccc(O)cc2O3)c(O)c1` (stereo unspecified) gave PKA-R1A act -4, TbMetRS inhib 0, PKA-R2B activ 7, Rin1 Abl inh -2 and Cardio protect -10.
For CC(C)(C)OC(=O)NCc1ccc(NC(=O)c2nc[nH]c2C(=O)Nc2cc(Br)ccc2F)cc1 the results were TbMetRS inhib -1, Rin1 Abl inh 2 and Cardio protect 4.
`Oc1cccc(/C=N/Nc2ncnc3c2ncn3Cc2ccccc2)c1` gave PKA-R1A act 5, TbMetRS inhib 0, PKA-R2B activ -9, Rin1 Abl inh -3 and Cardio protect -6.
Screening Oc1c(Br)cc(Br)cc1/C=N/Nc1ccc(Cl)nn1 returned PKA-R1A act -2, TbMetRS inhib -1, PKA-R2B activ -4, Rin1 Abl inh 1 and Cardio protect 37.
`O=C(N/N=C/c1cc([N+](=O)[O-])ccc1O)NC12CC3CC(CC(C3)C1)C2` gave PKA-R1A act -6, TbMetRS inhib 0, PKA-R2B activ -5, Rin1 Abl inh -1 and Cardio protect 5.
`CC(C)(C)OC(=O)NCCCCCNC(=O)c1[nH]cnc1C(=O)Nc1ccccc1` gave PKA-R1A act -12, TbMetRS inhib 0, PKA-R2B activ -21, Rin1 Abl inh 4 and Cardio protect 35.
O=C(C1=C[C@@H](c2ccc3c(c2)OCO3)C[C@@H](OCCCCO)O1)N1CCN(Cc2ccc3c(c2)OCO3)CC1 was read as PKA-R1A act -13, TbMetRS inhib 18*, PKA-R2B activ -15, Rin1 Abl inh 2, Cardio protect 4, TbMetRS confirm 55*, Jurkat tox 2 and TbMetRS FP orth 25*.
For O=C(CNC(=O)c1ccc2c(c1)OCO2)N/N=C(Br)/C=C/c1ccccc1 the results were PKA-R1A act -7, TbMetRS inhib 35*, PKA-R2B activ 1, Rin1 Abl inh -7, Cardio protect 0, TbMetRS confirm 52*, Jurkat tox 29* and TbMetRS FP orth 42*.
`O=C(CSc1ncc(-c2ccccc2)[nH]1)Nc1cccc(O)c1` gave PKA-R1A act 1, TbMetRS inhib 5.6*, PKA-R2B activ 2, Rin1 Abl inh -5, Cardio protect 2, TbMetRS confirm 13*, Jurkat tox 8 and TbMetRS FP orth 5.
Screening Cc1noc(C)c1COC(=O)CCCOc1ccc(Cl)cc1Cl returned PKA-R1A act -15, TbMetRS inhib 7.0*, PKA-R2B activ -2, Rin1 Abl inh -1, Cardio protect -12, TbMetRS confirm 19*, Jurkat tox -2 and TbMetRS FP orth 15.
